Measured values taken from article PMC11774189 (RSC Advances, 2025).
Like-named read-outs stand apart in the source and are kept apart here.

Tests used:
[1] = tested on: Hek-293 human embryonic kidney cells; test: MTT cytotoxicity assay, Hek-293 cells; format: cell-based; settings: for IC50: read-out: IC50, Hek-293
[2] = tested on: MCF7 (breast cancer) cell line; test: MTT cytotoxicity assay, MCF7 cells; format: cell-based, human; settings: read-out: IC50, MCF7
[3] = tested on: A549 (non-small lung cancer) cell line; test: MTT cytotoxicity assay, A549 cells; format: cell-based, human; settings: read-out: IC50, A549
[4] = tested on: HepG2 (hepatoma carcinoma) cell line; test: MTT cytotoxicity assay, HepG2 cells; format: cell-based, human; settings: read-out: IC50, HepG2
[5] = tested on: KB (epidermoid carcinoma) cell line; test: MTT cytotoxicity assay, KB cells; format: cell-based, human; settings: read-out: IC50, KB
A549 cells [6] = test: Annexin-V FITC and PI flow cytometry assay for apoptosis; format: cell-based, human; settings: 48 hours
Method in brief: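 A549 cells seeded at 5×10^5 per 25 cm² flask, treated 48 h with test compound (0.45, 0.9, 1.8 μM), DMSO 1% vehicle or camptothecin 2 μM. Harvested, washed in cold PBS, resuspended in binding buffer, stained with annexin V plus PI (1 mg mL⁻¹ stock), 15 min at 37 °C, diluted in binding buffer, analysed by flow cytometry. Quadrants: live, early apoptotic, late apoptotic, necrotic.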

A549 cells [7] = test: Cell cycle analysis by PI flow cytometry; format: cell-based, human; settings: 24 hours
Method in brief: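 A549 cells seeded at 3×10^5 per 25 cm² flask; exposed 24 h to test compound (0.45, 0.9, 1.8 μM) or DMSO 0.5%. Cells washed twice in PBS, fixed in ice-cold 70% ethanol at –20 °C for 2 h, pelleted, treated with RNase A (2.5 mg mL⁻¹) 15 min at 37 °C, stained 30 min with PI (1 mg mL⁻¹ stock), then flow cytometry for phase distribution.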

“4′,6′-Dimethyl-3H-spiro[benzo[g]furo[3,4-b]quinoline-11,3′-indoline]-1,2′,5,10(4H)-tetraone [Compound 7g]” showed an IC50 ([1]; MTT, 3 days incubation) of 7.27 ± 0.78 µM, an IC50 ([2]; MTT, 3 days incubation) of 2.62 ± 0.22 µM and an IC50 ([3]; MTT, 3 days incubation) of 1.67 ± 0.17 µM. The IC50 ([4]; MTT, 3 days incubation) was 6.74 ± 0.68 µM and the IC50 ([5]; MTT, 3 days incubation) was 4.85 ± 0.41 µM.

With CC[C@@]1(O)C(=O)OCc2c1cc1n(c2=O)Cc2cc3ccccc3nc2-1 [Camptothecin, reference compound] the “% early apoptosis cells (Q2-4)” value (A549 cells [6]; A549, 2 μM) was 30.71%, the “% late apoptosis cells (Q2-2)” value (A549 cells [6]; A549, 2 μM) was 11.05% and the “% necrotic cells (Q2-1)” value (A549 cells [6]; A549, 2 μM) was 1.99%. For the same compound, the “% total apoptosis cells” value (A549 cells [6]; A549, 2 μM) was 41.76%.

Compound O=C1OCC2=C1C1(C(=O)Nc3ccccc31)C1=C(N2)C(=O)c2ccccc2C1=O (stereo not shown) [Compound 7a, 3H-Spiro[benzo[g]furo[3,4-b]quinoline-11,3′-indoline]-1,2′,5,10(4H)-tetraone] has an IC50 ([1]; Homo sapiens, HEK293, 72 h) of 4.89 ± 0.44 µM, an IC50 ([2]; Homo sapiens, MCF7, 72 h) of 1.95 ± 0.21 µM and an IC50 ([3]; Homo sapiens, A549, 72 h) of 1.98 ± 0.16 µM. It also gave an IC50 ([4]; Homo sapiens, HepG2, 72 h) of 5.33 ± 0.62 µM and an IC50 ([5]; Homo sapiens, KB, 72 h) of 5.33 ± 0.62 µM.

For O=C1OCC2=C1C1(C(=O)Nc3ccc(Cl)cc31)C1=C(N2)C(=O)c2ccccc2C1=O (stereo not shown) [Compound 7b, 5′-Chloro-3H-spiro[benzo[g]furo[3,4-b]quinoline-11,3′-indoline]-1,2′,5,10(4H)-tetraone], the IC50 ([1]; Homo sapiens, HEK293, 72 h) was 3.32 ± 0.33 µM, the IC50 ([2]; Homo sapiens, MCF7, 72 h) was 4.2 ± 0.5 µM and the IC50 ([3]; Homo sapiens, A549, 72 h) was 1.41 ± 0.12 µM. For the same compound, the IC50 ([4]; Homo sapiens, HepG2, 72 h) was 2.32 ± 0.31 µM and the IC50 ([5]; Homo sapiens, KB, 72 h) was 3.15 ± 0.21 µM.

For Cc1ccc2c(c1)C1(C(=O)N2)C2=C(COC2=O)NC2=C1C(=O)c1ccccc1C2=O (stereo not shown) [Compound 7c, 5′-Methyl-3H-spiro[benzo[g]furo[3,4-b]quinoline-11,3′-indoline]-1,2′,5,10(4H)-tetraone], the IC50 ([1]; Homo sapiens, HEK293, 72 h) was 3.89 ± 0.4 µM, the IC50 ([2]; Homo sapiens, MCF7, 72 h) was 4.17 ± 0.48 µM and the IC50 ([3]; Homo sapiens, A549, 72 h) was 1.91 ± 0.2 µM. The IC50 ([4]; Homo sapiens, HepG2, 72 h) was 4.02 ± 0.45 µM and the IC50 ([5]; Homo sapiens, KB, 72 h) was 3.46 ± 0.33 µM.

O=C1OCC2=C1C1(C(=O)Nc3ccc(Br)cc31)C1=C(N2)C(=O)c2ccccc2C1=O (stereo not shown) [Compound 7d, 5′-Bromo-3H-spiro[benzo[g]furo[3,4-b]quinoline-11,3′-indoline]-1,2′,5,10(4H)-tetraone] gave an IC50 ([1]; Homo sapiens, HEK293, 72 h) of 3.52 ± 0.37 µM, an IC50 ([2]; Homo sapiens, MCF7, 72 h) of 2.07 ± 0.26 µM and an IC50 ([3]; Homo sapiens, A549, 72 h) of 1.62 ± 0.17 µM. The IC50 ([4]; Homo sapiens, HepG2, 72 h) was 4.34 ± 0.41 µM and the IC50 ([5]; Homo sapiens, KB, 72 h) was 4.75 ± 0.41 µM.

For O=C1OCC2=C1C1(C(=O)Nc3c(Br)cc(Br)cc31)C1=C(N2)C(=O)c2ccccc2C1=O (stereo not shown) [Compound 7f, 5′,7′-Dibromo-3H-spiro[benzo[g]furo[3,4-b]quinoline-11,3′-indoline]-1,2′,5,10(4H)-tetraone], the “% early apoptosis cells (Q2-4)” value (A549 cells [6]; A549, 0.45 μM) was 1.76%, the “% late apoptosis cells (Q2-2)” value (A549 cells [6]; A549, 0.45 μM) was 1.26% and the “% necrotic cells (Q2-1)” value (A549 cells [6]; A549, 0.45 μM) was 0.64%. The “% total apoptosis cells” value (A549 cells [6]; A549, 0.45 μM) was 3.02%, the “% early apoptosis cells (Q2-4)” value (A549 cells [6]; A549, 0.9 μM) was 3.13% and the “% late apoptosis cells (Q2-2)” value (A549 cells [6]; A549, 0.9 μM) was 1.83%. The “% necrotic cells (Q2-1)” value (A549 cells [6]; A549, 0.9 μM) was 0.94%, the “% early apoptosis cells (Q2-4)” value (A549 cells [6]; A549, 1.8 μM) was 12.68% and the “% late apoptosis cells (Q2-2)” value (A549 cells [6]; A549, 1.8 μM) was 6.72%. For the same compound, the “% necrotic cells (Q2-1)” value (A549 cells [6]; A549, 1.8 μM) was 2.53%, the “% total apoptosis cells” value (A549 cells [6]; A549, 1.8 μM) was 19.4% and the “fold lower cytotoxicity against Hek-293 cells than to A549” value ([1]; Hek-293 vs A549) was “about 7 fold”. The IC50 ([1]; Homo sapiens, HEK293, 72 h) was 6.7 ± 0.57 µM, the “% G0/G1” value (A549 cells [7]; A549, 0.45 μM) was 36.01% and the “% G2/M” value (A549 cells [7]; A549, 0.45 μM) was 13.49%. For the same compound, the “% S” value (A549 cells [7]; A549, 0.45 μM) was 47.96%, the “% G0/G1” value (A549 cells [7]; A549, 0.9 μM) was 26.63% and the “% G2/M” value (A549 cells [7]; A549, 0.9 μM) was 4.17%. For the same compound, the “% S” value (A549 cells [7]; A549, 0.9 μM) was 67.93%, the “% G0/G1” value (A549 cells [7]; A549, 1.8 μM) was 20.81% and the “% G2/M” value (A549 cells [7]; A549, 1.8 μM) was 13.61%. The “% S” value (A549 cells [7]; A549, 1.8 μM) was 63.88%, the IC50 ([2]; Homo sapiens, MCF7, 72 h) was 1.84 ± 0.17 µM and the IC50 ([3]; Homo sapiens, A549, 72 h) was 0.9 ± 0.09 µM. It also gave an IC50 ([4]; Homo sapiens, HepG2, 72 h) of 3.28 ± 0.39 µM and an IC50 ([5]; Homo sapiens, KB, 72 h) of 1.99 ± 0.22 µM.
